Results from paper PMC2731475 (Journal of the American Chemical Society, 2009).
Where two headings read alike, the source gives them in different places.

How the values were obtained:
[1] = system: RNAs containing a 1×1 nucleotide CC internal loop; details: cited from earlier work
RNA6 = assay: Fluorescence binding assay, RNA6
Summary of the method: (§1)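 RNA hairpins were annealed in 8 mM sodium phosphate pH 7.0, 185 mM NaCl, 1 mM EDTA at 60 °C for 1 min and slowly cooled. They were titrated into 1 μM test compound in the same buffer and read after 5 min as fluorescence (ex 360/40, em 460/40). Plots were fraction bound/[RNA] versus fraction bound, fitted to a large-ligand lattice-binding equation giving the microscopic dissociation constant.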

r(CUG)109 [2] = assay: Fluorescence binding assay, r
Summary of the method: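 r(CUG)109, transcribed from BamHI-linearised plasmid and gel-purified, was annealed at 60 °C for 1 min in pH 7.0 phosphate/185 mM NaCl/EDTA buffer. It was titrated into test compound (1 μM; 5 μM for one monomeric ligand) and fluorescence read after 5 min. Data were fitted to a lattice-binding equation with N repeat units. Selectivity = Kd(herring sperm DNA)/Kd(r(CUG)109).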

RNA3 = assay: Fluorescence binding assay, RNA3
Summary of the method: as §1

DNA1 = assay: Fluorescence binding assay, DNA1; details: for Kd: DNA1, DNA hairpin with 5′AATT/3′TTAA
Summary of the method: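 The DNA hairpin was titrated into 1 μM test compound in 8 mM sodium phosphate pH 7.0, 185 mM NaCl, 1 mM EDTA. After 5 min incubation, fluorescence was read at ex 360/40 and em 460/40. Fraction bound/[nucleic acid] was plotted against fraction bound to obtain binding constants.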

RNA2 = assay: Fluorescence binding assay, RNA2; details: RNA2, single 5′CUG/3′GUC (DM1) motif
Summary of the method: as §1

RNA7 = assay: Fluorescence binding assay, RNA7
Summary of the method: as §1

RNA4 = assay: Fluorescence binding assay, RNA4
Summary of the method: as §1

RNA12-MBNL1 complex = assay: MBNL1-RNA12; format: biochemical
RNA10 = assay: Fluorescence binding assay, RNA10
herring sperm DNA = assay: Fluorescence binding assay, herring sperm DNA
Summary of the method: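 Herring sperm DNA was annealed at 90 °C for 3 min in 8 mM sodium phosphate pH 7.0, 185 mM NaCl, 1 mM EDTA and slowly cooled. It was titrated into 1 μM test compound, and fluorescence (ex 360/40, em 460/40) was read after 5 min. Fraction bound/[DNA] versus fraction bound was fitted to a straight line for Kd.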

RNA5 = assay: Fluorescence binding assay, RNA5
Summary of the method: as §1

RNA9 = assay: Fluorescence binding assay, RNA9
Summary of the method: as §1

RNA11-MBNL1 complex = assay: MBNL1-RNA11; format: biochemical
RNA8 = assay: Fluorescence binding assay, RNA8
Summary of the method: as §1

RNA1 = assay: Fluorescence binding assay, RNA1
Summary of the method: as §1

r(CUG)109-MBNL1 complex = assay: r; format: biochemical
5′CUG/3′GUC = details: studies on 5′UTR of thymidylate synthetase mRNA; cited from earlier work
mice = details: cited from earlier work
r(CUG)109 [3] = details: MBNL1 binding to r(CUG)109; cited from earlier work
RNA16 [4] = assay: Binding of MBNL1 to RNA16; details: MBNL1, RNA16 versus RNA11
RNA12 [5] = assay: Binding of MBNL1 to RNA12; details: MBNL1, RNA12 versus RNA11
RNA14 [6] = assay: Binding of MBNL1 to RNA14
RNA15 = details: MBNL1 binding to RNA15, gel retardation; cited from earlier work
RNA16 [7] = details: MBNL1 binding to RNA16, gel retardation; cited from earlier work
RNA11 = details: MBNL1 binding to RNA11, gel retardation; cited from earlier work
RNA17 = assay: Binding of MBNL1 to RNA17
RNA13 [8] = details: MBNL1 binding to RNA13, gel retardation; cited from earlier work
RNA13 [9] = assay: Binding of MBNL1 to RNA13; details: MBNL1, RNA13 versus RNA11
RNA12 [10] = details: MBNL1 binding to RNA12, gel retardation; cited from earlier work
RNA14 [11] = details: MBNL1 binding to RNA14, gel retardation; cited from earlier work

## Cn1cc(NC(=O)c2cc(NC(=O)c3cc(NC=O)cn3C)cn2C)cc1C(=O)NCCC(=N)N [distamycin]
[1]
  affinity for RNAs containing a 1×1 nucleotide CC internal loop: nanomolar affinities

## N=C(N)c1ccc(-c2cc3ccc(C(=N)N)cc3[nH]2)cc1 [DAPI, 2-(4-amidinophenyl)-1H-indole-6-carboxamidine]
[1]
  affinity for RNAs containing a 1×1 nucleotide CC internal loop: nanomolar affinities

## CN1CCN(c2ccc3nc(-c4ccc5nc(-c6cccc(OCCCC(=O)NCCCN=[N+]=[N-])c6)[nH]c5c4)[nH]c3c2)CC1 [Compound 2, meta-(N-(3-azidopropyl)-4-oxybutanamide)-Hoechst]
RNA6; RNA6, 1×1 CC loop
  Kd: 290 ± 50 nM
RNA6; RNA6 versus RNA2
  Specificity to RNA2: 2.2
r(CUG)109 [2]
  specificity for r(CUG)109 versus herring sperm DNA: 0.7 fold
r(CUG)109 [2]; Kd herring sperm DNA divided by Kd r(CUG)109
  Selectivity for r(CUG)109 over herring sperm DNA: 0.73
r(CUG)109 [2]; r(CUG)109 hairpin, 54 DM1 motifs
  Kd: 150 ± 25 nM
RNA3; 5′CUG/3′GUC (RNA2) versus 5′CUC/3′GUG (RNA3)
  binds RNA2 more tightly than RNA3: > 8 fold
RNA3; RNA3, 5′CUC/3′GUG
  Kd: 1050 ± 212 nM
RNA3; RNA3 versus RNA2
  Specificity to RNA2: 8.0
DNA1
  Kd: 250 ± 63 nM
DNA1; DNA1 versus RNA2
  Specificity to RNA2: 1.9
DNA1; RNA2 over DNA1
  specific for RNA2 over DNA1: ~2 fold
RNA2
  Kd: 130 ± 25 nM
RNA7; RNA7, 1×1 CC loop
  Kd: ~1000 nM
RNA7; RNA7 versus RNA2
  Specificity to RNA2: ∼7.7
RNA4; RNA4, 1×1 UU loop with AU closing pairs
  Kd: 370 ± 107 nM
RNA4; RNA4 versus RNA2
  Specificity to RNA2: 2.8
RNA4; loop GC pairs (RNA2) changed to AU (RNA4)
  weaker binding than to RNA2: Approximately 3 fold
RNA12-MBNL1 complex; RNA 12, Condition A: 7.5 pmoles of MBNL1 per well
  IC50: 48400 ± 9900 nM
RNA12-MBNL1 complex; RNA 12, Condition B: 2.0 pmoles of MBNL1 per well
  IC50: 21100 ± 500 nM
RNA10; RNA10, 1×1 AA loop
  Kd: 820 ± 160 nM
RNA10; RNA10 versus RNA2
  Specificity to RNA2: 6.3
Herring sperm DNA
  Kd: 110 ± 19 nM
RNA5; RNA5, 1×1 UU loop with GU closing pairs
  Kd: 810 ± 150 nM
RNA5; RNA5 versus RNA2
  Specificity to RNA2: 6.2
RNA5; loop GC pairs (RNA2) changed to GU (RNA5)
  weaker binding than to RNA2: ~6 fold
RNA9; RNA9, 1×1 AA loop (SCA3 motif)
  Kd: 450 ± 100 nM
RNA9; RNA9 versus RNA2
  Specificity to RNA2: 3.5
RNA11-MBNL1 complex; RNA 11, Condition A: 7.5 pmoles of MBNL1 per well
  IC50: 30200 ± 6800 nM
RNA11-MBNL1 complex; RNA 11, Condition B: 2.0 pmoles of MBNL1 per well
  IC50: 38100 ± 6900 nM
RNA8; RNA8
  Kd: 520 ± 18 nM
RNA8; RNA8 versus RNA2
  Specificity to RNA2: 4.0
RNA1; RNA1, fully paired hairpin cassette
  Kd: 1700 ± 70 nM
RNA1; RNA1 versus RNA2
  Specificity to RNA2: 13.1
RNA1; RNA2 over RNA1
  binds RNA2 more tightly than RNA1: 13 fold
r(CUG)109-MBNL1 complex; 0.65 pmoles r(CUG)109 immobilized, 3.7 μM bulk yeast tRNA, 32 pmoles MBNL1
  IC50: 110000 ± 20000 nM
r(CUG)109-MBNL1 complex; in the presence of bulk yeast tRNA
  inhibition of the MBNL1-r(CUG)109 interaction: ≥ 95%

## CN1CCN(c2ccc3[nH]c(-c4ccc5[nH]c(-c6ccc(O)cc6)nc5c4)nc3c2)CC1 [Compound 1, Hoechst 33258]
DNA1
  Kd: 280 nM
5′CUG/3′GUC
  affinity for 5′CUG/3′GUC: nanomolar affinity
mice
  tolerability and toxicity in mice: well tolerated by and non-toxic to mice

B1: MBNL1: Muscleblind-like 1 protein, alternative splicing regulator that binds expanded rCUG repeats (protein, UniProt Q9NR56 1-388, looked up)
Muscleblind-like protein 1: MAVSVTPIRDTKWLTLEVCREFQRGTCSRPDTECKFAHPSKSCQVENGRVIACFDSLKGRCSRENCKYLHPPPHLKTQLEINGRNNLIQQKNMAMLAQQMQLANAMMPGAPLQPVPMFSVAPSLATNASAAAFNPYLGPVSPSLVPAEILPTAPMLVTGNPGVPVPAAAAAAAQKLMRTDRLEVCREYQRGNCNRGENDCRFAHPADSTMIDTNDNTVTVCMDYIKGRCSREKCKYFHPPAHLQAKIKAAQYQVNQAAAAQAAATAAAMTQSAVKSLKRPLEATFDLGIPQAVLPPLPKRPALEKTNGATAVFNTGIFQYQQALANMQLQQHTAFLPPVPMVHGATPATVSAATTSATSVPFAATATANQIPIISAEHLTSHKYVTQM
r(CUG)109 [3]
  Kd: 300 ± 93 nM
RNA16 [4]
  Specificity to DM1 RNA11: 3.7
RNA12 [5]
  Specificity to DM1 RNA11: 2.5
  weaker than the DM1-MBNL1 complex: 2.5 fold
RNA14 [6]; MBNL1, DM2 RNA14
  higher affinity than the DM1-MBNL1 complex: 2 fold
RNA14 [6]; MBNL1, RNA14 versus RNA11
  Specificity to DM1 RNA11: 0.5
RNA15
  Kd: > 2500 nM
RNA16 [7]
  Kd: 920 ± 150 nM
RNA11
  Kd: 250 ± 10 nM
RNA17; MBNL1, RNA17 versus RNA11
  Specificity to DM1 RNA11: >4
RNA17; MBNL1 binding to fully paired RNA17
  Kd: > 1000 nM
RNA13 [8]
  Kd: 200 ± 30 nM
RNA13 [9]
  Specificity to DM1 RNA11: 0.8
RNA12 [10]
  Kd: 630 ± 70 nM
RNA14 [11]
  Kd: 120 ± 40 nM
